Source: ChEMBL document CHEMBL1150374, “Synthesis and anticonvulsant activity of aromatic tetramethylcyclopropanecarboxamide derivatives” (Bioorg Med Chem, 2008)
Active and inactive are the calls of the source. The rule behind the calls is not given here.

What was measured:
[1] = system: Mus musculus; assay: Anticonvulsant activity against maximal electroshock-induced seizures in mouse model at 300 mg/kg, ip after 0.5 hrs; assay type: functional, organism-based; design: dose 300 mg/kg
Procedure, shortened: (§1)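 Mice dosed intraperitoneally at 300 mg/kg, in a dosing volume of 0.01 mL per gram body weight. Seizure protection was scored at the stated time after dosing. Activity is expressed as the number of animals protected over the number tested.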

[2] = system: Mus musculus; assay: Anticonvulsant activity against maximal electroshock-induced seizures in mouse model at 300 mg/kg, ip after 4 hrs; assay type: functional, organism-based; design: dose 300 mg/kg; procedure, shortened: as §1
[3] = system: Mus musculus; assay: Anticonvulsant activity against scMet-induced seizures in mouse model at 300 mg/kg, ip after 0.5 hrs; assay type: functional, organism-based; design: dose 300 mg/kg; procedure, shortened: as §1
[4] = system: Mus musculus; assay: Anticonvulsant activity against scMet-induced seizures in mouse model at 300 mg/kg, ip after 4 hrs; assay type: functional, organism-based; design: dose 300 mg/kg; procedure, shortened: as §1
[5] = system: Rattus norvegicus; assay: Anticonvulsant activity against maximal electroshock-induced seizures in orally dosed rat model; assay type: functional; settings: po
[6] = system: Rattus norvegicus; assay: Anticonvulsant activity against scMet-induced seizures in orally dosed rat model; assay type: functional; settings: po
Procedure, shortened: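 Rats dosed orally in a volume of 0.04 mL per 10 g body weight. ED50 was determined with 95% confidence intervals by probit analysis.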

[7] = Toxicity in orally dosed rat by rotarod test; assay type: organism-based; settings: in vivo, po
Procedure, shortened: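 Rats dosed orally in a volume of 0.04 mL per 10 g body weight. Dose was varied until four points were established between the level causing no minimal motor impairment in any animal and the level at which all animals were impaired. TD50 was derived with 95% confidence intervals by probit analysis.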

[8] = species: Mus musculus; assay: Anticonvulsant activity against maximal electroshock-induced seizures in mouse model; assay type: functional
Procedure, shortened: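 Compounds given ip to mice at 100 or 300 mg/kg, dosed at 0.01 mL per gram body weight. Maximal electroshock seizures were tested at 0.5, 2 and 4 h after dosing. Activity is reported as animals protected over animals tested, with neurotoxicity scored alongside.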

[9] = system: Mus musculus; assay: Anticonvulsant activity against maximal electroshock-induced seizures in mouse model at 300 mg/kg, ip after 2 hrs; assay type: functional, organism-based; design: dose 300 mg/kg; procedure, shortened: as §1
[10] = system: Mus musculus; assay: Anticonvulsant activity against scMet-induced seizures in mouse model at 100 mg/kg; assay type: functional
[11] = species: Rattus norvegicus; assay: Protective index, ratio of TD50 for rat by rotarod test to ED50 for rat by MES test; assay type: functional
Procedure, shortened: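 PI was calculated as TD50/ED50 from oral dosing in rats. Both values were derived by probit analysis.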

**Q.** For CC1(C)C(C(=O)Nc2cc(Cl)c(S(N)(=O)=O)cc2S(N)(=O)=O)C1(C)C, which Activity [1] is on record?
**A.** inactive

**Q.** And the Activity [2]?
**A.** inactive

**Q.** What about the Activity [3] of the same molecule?
**A.** inactive

**Q.** What about the Activity [4] of the same molecule?
**A.** inactive

**Q.** What does the source list for Cc1cccc(C)c1OCC(C)NC(=O)C1C(C)(C)C1(C)C (stereo unspecified)?
**A.** Activity [1]: inactive; Activity [2]: inactive; Activity [3]: inactive; Activity [4]: inactive

**Q.** For CC(NC(=O)C1C(C)(C)C1(C)C)c1ccccc1 (stereo unspecified), which Activity [1] is on record?
**A.** inactive

**Q.** What about the Activity [2] of the same molecule?
**A.** inactive

**Q.** And the Activity [3]?
**A.** inactive

**Q.** What about the Activity [4] of the same molecule?
**A.** inactive

**Q.** With NS(=O)(=O)Cc1noc2ccccc12 [ZONISAMIDE] as the molecule, how does the ED50 [5] read?
**A.** 21 mg/kg

**Q.** And the ED50 [6]?
**A.** > 300 mg/kg

**Q.** What about the TD50 [7] of the same molecule?
**A.** 192 mg/kg

**Q.** Which Activity [1] does the source give for CC1(C)C(C(=O)NCc2ccccc2)C1(C)C here?
**A.** Active

**Q.** And the Activity [2]?
**A.** inactive

**Q.** And the Activity [3]?
**A.** Active

**Q.** What about the Activity [4] of the same molecule?
**A.** inactive

**Q.** With CCCC(CCC)C(=O)O [VALPROIC ACID] as the molecule, how does the ED50 [6] read?
**A.** 646 mg/kg

**Q.** Which ED50 [5] does the source give for CC1(C)C(C(=O)NC(N)=O)C1(C)C [2,2,3,3-TETRAMETHYLCYCLOPROPANECARBONYLUREA] here?
**A.** 29 mg/kg

**Q.** With CC(=O)c1ccc(NC(=O)C2C(C)(C)C2(C)C)cc1 as the molecule, how does the Activity [1] read?
**A.** inactive

**Q.** What about the Activity [2] of the same molecule?
**A.** Active

**Q.** What about the Activity [3] of the same molecule?
**A.** inactive

**Q.** And the Activity [4]?
**A.** inactive

**Q.** For Cc1cccc(C)c1OCC(C)N (stereo unspecified) [MEXILETINE], which ED50 [8] is on record?
**A.** 10 mg/kg

**Q.** For CC1(C)C(C(=O)Nc2ccc(S(N)(=O)=O)cc2)C1(C)C, which Activity [1] is on record?
**A.** inactive

**Q.** What about the Activity [9] of the same molecule?
**A.** Active

**Q.** What about the Activity [3] of the same molecule?
**A.** inactive

**Q.** What about the Activity [4] of the same molecule?
**A.** inactive

**Q.** And the ED50 [5]?
**A.** 26 mg/kg

**Q.** And the ED50 [6]?
**A.** > 100 mg/kg

**Q.** And the TD50 [7]?
**A.** > 500 mg/kg

**Q.** Which results are given for CC1(C)C(C(=O)Nc2ccccc2)C1(C)C?
**A.** Activity [1]: inactive; Activity [2]: inactive; Activity [3]: inactive; Activity [4]: inactive

**Q.** Which results are given for CC1(C)C(C(=O)NCc2ccc(F)cc2)C1(C)C?
**A.** Activity [1]: inactive; Activity [2]: inactive; Activity [3]: inactive; Activity [4]: inactive

**Q.** For CC1(C)C(C(=O)NCCc2ccccc2)C1(C)C, which Activity [1] is on record?
**A.** inactive

**Q.** And the Activity [2]?
**A.** inactive

**Q.** And the Activity [3]?
**A.** Active

**Q.** And the Activity [4]?
**A.** inactive

**Q.** For CCCC(CCC)C(=O)NCc1ccccc1 [VALPROYLBENZYLAMIDE], which Activity [10] is on record?
**A.** 50%

**Q.** Which Activity [1] does the source give for CC1(C)C(C(=O)NCc2ccccc2Cl)C1(C)C here?
**A.** inactive

**Q.** And the Activity [2]?
**A.** inactive

**Q.** And the Activity [3]?
**A.** inactive

**Q.** What about the Activity [4] of the same molecule?
**A.** inactive

**Q.** Which ED50 [6] does the source give for CONC(=O)C1C(C)(C)C1(C)C here?
**A.** 35 mg/kg

**Q.** And the PI [11]?
**A.** 10

**Q.** With CC(C(O)c1ccccc1)N(C)C(=O)C1C(C)(C)C1(C)C (stereo unspecified) as the molecule, how does the Activity [1] read?
**A.** inactive

**Q.** And the Activity [2]?
**A.** inactive

**Q.** And the Activity [3]?
**A.** inactive

**Q.** What about the Activity [4] of the same molecule?
**A.** inactive

**Q.** Which Activity [1] does the source give for CC1(C)C(C(=O)NCCCc2ccccc2)C1(C)C here?
**A.** inactive

**Q.** And the Activity [2]?
**A.** inactive

**Q.** And the Activity [3]?
**A.** inactive

**Q.** And the Activity [4]?
**A.** inactive

**Q.** With CC1(C)C(C(=O)NCc2ccc(S(N)(=O)=O)cc2)C1(C)C as the molecule, how does the Activity [1] read?
**A.** inactive

**Q.** And the Activity [3]?
**A.** inactive

**Q.** And the Activity [4]?
**A.** inactive

**Q.** With CCCC(CCC)C(=O)NCc1ccc(S(N)(=O)=O)cc1 as the molecule, how does the ED50 [8] read?
**A.** 16 mg/kg

**Q.** With CC(CNC(=O)C1C(C)(C)C1(C)C)c1ccccc1 (stereo unspecified) as the molecule, how does the Activity [1] read?
**A.** inactive

**Q.** What about the Activity [2] of the same molecule?
**A.** inactive

**Q.** What about the Activity [3] of the same molecule?
**A.** inactive

**Q.** And the Activity [4]?
**A.** inactive

**Q.** What does the source list for CC1(C)C(C(=O)NCCc2c[nH]c3ccccc23)C1(C)C?
**A.** Activity [1]: inactive; Activity [2]: inactive; Activity [3]: inactive; Activity [4]: inactive

**Q.** For CC1(C)C(C(=O)NC(=O)Nc2ccccc2)C1(C)C, which Activity [1] is on record?
**A.** inactive

**Q.** And the Activity [2]?
**A.** inactive

**Q.** And the Activity [3]?
**A.** inactive

**Q.** And the Activity [4]?
**A.** inactive
